Data as given in ChEMBL document CHEMBL3259728, “Design, synthesis and biological evaluation of some novel substituted quinazolines as antitumor agents” (2014).

What was measured:
Type in all cases: functional
Malme-3M = test: Growth inhibition of human MALME-3M cells at 10 uM after 48 hrs by SRB assay; conditions: read-out: GI
How it was run: (§1)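 NCI-60 primary one-dose screen run at the US NCI, with human tumour lines from nine cancer types. Compound added once at 10^-5 M, followed by 48 h incubation. End point was sulforhodamine B protein staining read spectrophotometrically. Result given as percent growth of treated cells against untreated controls, reported as % growth inhibition.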

NCI-H322M = test: Growth inhibition of human NCI-H322M cells at 10 uM after 48 hrs by SRB assay; conditions: read-out: GI; how it was run: as §1
U-251 = test: Growth inhibition of human U251 cells at 10 uM after 48 hrs by SRB assay; conditions: U-251, 48 h, read-out: GI; how it was run: as §1
SR = test: Growth inhibition of human SR cells at 10 uM after 48 hrs by SRB assay; conditions: read-out: GI; how it was run: as §1
NCI-H23 = test: Growth inhibition of human NCI-H23 cells at 10 uM after 48 hrs by SRB assay; conditions: NCI-H23, 48 h, read-out: GI; how it was run: as §1
K562 = test: Growth inhibition of human K562 cells at 10 uM after 48 hrs by SRB assay; conditions: K562, 48 h, read-out: GI; how it was run: as §1
[1] = Growth inhibition of human OVCAR3 cells at 10 uM after 48 hrs by SRB assay; conditions: OVCAR-3, 48 h, read-out: GI; how it was run: as §1
MDA-MB-435 = test: Growth inhibition of human MDA-MB-435 cells at 10 uM after 48 hrs by SRB assay; conditions: MDA-MB-435, 48 h, read-out: GI; how it was run: as §1
M14 = test: Growth inhibition of human M14 cells at 10 uM after 48 hrs by SRB assay; conditions: M14, 48 h, read-out: GI; how it was run: as §1
[2] = Growth inhibition of human NCI-ADR-RES cells at 10 uM after 48 hrs by SRB assay; conditions: read-out: GI; how it was run: as §1
[3] = Growth inhibition of human BT549 cells at 10 uM after 48 hrs by SRB assay; conditions: BT-549, 48 h, read-out: GI
How it was run: (§2)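 NCI primary one-dose screen. A single concentration of 10^-5 M was added to the cell culture, followed by 48 h incubation and an SRB protein-dye endpoint read spectrophotometrically. Results are growth percentage relative to untreated control cells, reported as % growth inhibition.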

SF-268 = test: Growth inhibition of human SF268 cells at 10 uM after 48 hrs by SRB assay; conditions: SF-268, 48 h, read-out: GI; how it was run: as §1
DU-145 = test: Growth inhibition of human DU145 cells at 10 uM after 48 hrs by SRB assay; conditions: DU-145, 48 h, read-out: GI; how it was run: as §1
[4] = Growth inhibition of human RXF393 cells at 10 uM after 48 hrs by SRB assay; conditions: RXF 393, 48 h, read-out: GI; how it was run: as §1
SNB-19 = test: Growth inhibition of human SNB19 cells at 10 uM after 48 hrs by SRB assay; conditions: SNB-19, 48 h, read-out: GI; how it was run: as §1
ACHN = test: Growth inhibition of human ACHN cells at 10 uM after 48 hrs by SRB assay; conditions: read-out: GI; how it was run: as §2
HT-29 = test: Growth inhibition of human HT-29 cells at 10 uM after 48 hrs by SRB assay; conditions: HT-29, 48 h, read-out: GI; how it was run: as §1
MCF7 = test: Growth inhibition of human MCF7 cells at 10 uM after 48 hrs by SRB assay; conditions: MCF7, 48 h, read-out: GI; how it was run: as §1
SK-MEL-2 = test: Growth inhibition of human SK-MEL-2 cells at 10 uM after 48 hrs by SRB assay; conditions: SK-MEL-2, 48 h, read-out: GI; how it was run: as §1
A498 = test: Growth inhibition of human A498 cells at 10 uM after 48 hrs by SRB assay; conditions: A498, 48 h, read-out: GI; how it was run: as §2
TK-10 = test: Growth inhibition of human TK10 cells at 10 uM after 48 hrs by SRB assay; conditions: TK-10, 48 h, read-out: GI; how it was run: as §1
KM12 = test: Growth inhibition of human KM12 cells at 10 uM after 48 hrs by SRB assay; conditions: KM12, 48 h, read-out: GI; how it was run: as §1
A549 = test: Growth inhibition of human A549 cells at 10 uM after 48 hrs by SRB assay; conditions: A549, 48 h, read-out: GI; how it was run: as §2
[5] = Growth inhibition of human UACC62 cells at 10 uM after 48 hrs by SRB assay; conditions: UACC-62, 48 h, read-out: GI; how it was run: as §1
MDA-MB-468 = test: Growth inhibition of human MDA-MB-468 cells assessed as cell growth at 10 uM after 48 hrs by SRB assay; conditions: MDA-MB-468, 48 h, read-out: GI; how it was run: as §1
[6] = Growth inhibition of human HCT15 cells at 10 uM after 48 hrs by SRB assay; conditions: HCT-15, 48 h, read-out: GI; how it was run: as §1
NCI-H522 = test: Growth inhibition of human NCI-H522 cells at 10 uM after 48 hrs by SRB assay; conditions: NCI-H522, 48 h, read-out: GI; how it was run: as §1
HCT-116 = test: Growth inhibition of human HCT116 cells at 10 uM after 48 hrs by SRB assay; conditions: HCT-116, 48 h, read-out: GI; how it was run: as §1
SW-620 = test: Growth inhibition of human SW620 cells at 10 uM after 48 hrs by SRB assay; conditions: SW-620, 48 h, read-out: GI; how it was run: as §1
PC-3 = test: Growth inhibition of human PC3 cells at 10 uM after 48 hrs by SRB assay; conditions: PC-3, 48 h, read-out: GI; how it was run: as §1
SK-OV-3 = test: Growth inhibition of human SKOV3 cells at 10 uM after 48 hrs by SRB assay; conditions: SK-OV-3, 48 h, read-out: GI; how it was run: as §1
786-0 = test: Growth inhibition of human 786-0 cells at 10 uM after 48 hrs by SRB assay; conditions: 786-0, 48 h, read-out: GI; how it was run: as §2
[7] = Growth inhibition of human OVCAR5 cells at 10 uM after 48 hrs by SRB assay; conditions: OVCAR-5, 48 h, read-out: GI; how it was run: as §1
SN12C = test: Growth inhibition of human SN12C cells at 10 uM after 48 hrs by SRB assay; conditions: read-out: GI; how it was run: as §1
SK-MEL-28 = test: Growth inhibition of human SK-MEL-28 cells at 10 uM after 48 hrs by SRB assay; conditions: SK-MEL-28, 48 h, read-out: GI; how it was run: as §1
[8] = Growth inhibition of human SF539 cells at 10 uM after 48 hrs by SRB assay; conditions: SF-539, 48 h, read-out: GI; how it was run: as §1
RPMI-8226 = test: Growth inhibition of human RPMI8226 cells at 10 uM after 48 hrs by SRB assay; conditions: RPMI-8226, 48 h, read-out: GI; how it was run: as §1
[9] = Growth inhibition of human UACC257 cells at 10 uM after 48 hrs by SRB assay; conditions: UACC-257, 48 h, read-out: GI; how it was run: as §1
T47D = test: Growth inhibition of human T47D cells at 10 uM after 48 hrs by SRB assay; conditions: read-out: GI; how it was run: as §1

Row | Structure (SMILES) | inhibition of growth at 10 µM (Malme-3M) | inhibition of growth at 10 µM (NCI-H322M) | inhibition of growth at 10 µM (U-251) | inhibition of growth at 10 µM (SR) | inhibition of growth at 10 µM (NCI-H23) | inhibition of growth at 10 µM (K562) | inhibition of growth at 10 µM [1] | inhibition of growth at 10 µM (MDA-MB-435) | inhibition of growth at 10 µM (M14) | inhibition of growth at 10 µM [2] | inhibition of growth at 10 µM [3] | inhibition of growth at 10 µM (SF-268) | inhibition of growth at 10 µM (DU-145) | inhibition of growth at 10 µM [4] | inhibition of growth at 10 µM (SNB-19) | inhibition of growth at 10 µM (ACHN) | inhibition of growth at 10 µM (HT-29) | inhibition of growth at 10 µM (MCF7) | inhibition of growth at 10 µM (SK-MEL-2) | inhibition of growth at 10 µM (A498) | further results
1 | Cc1ccc(C2=Nc3ccc(Cl)cc3C3=NNCC(=O)NN23)cc1 | < 10% | < 10% | < 10% | < 10% | < 10% | < 10% | < 10% | < 10% | < 10% | < 10% | < 10% | < 10% | < 10% | < 10% | < 10% | < 10% | < 10% | < 10% | < 10% | 34% | inhibition of growth at 10 µM (TK-10): < 10%; inhibition of growth at 10 µM (KM12): < 10%; inhibition of growth at 10 µM (A549): 11%; inhibition of growth at 10 µM [5]: < 10%; inhibition of growth at 10 µM (MDA-MB-468): 11%; inhibition of growth at 10 µM [6]: < 10%; inhibition of growth at 10 µM (NCI-H522): < 10%; inhibition of growth at 10 µM (HCT-116): < 10%; inhibition of growth at 10 µM (SW-620): < 10%; inhibition of growth at 10 µM (PC-3): < 10%; inhibition of growth at 10 µM (SK-OV-3): < 10%; inhibition of growth at 10 µM (786-0): < 10%; inhibition of growth at 10 µM [7]: < 10%; inhibition of growth at 10 µM (SN12C): < 10%; inhibition of growth at 10 µM (SK-MEL-28): < 10%; inhibition of growth at 10 µM [8]: < 10%; inhibition of growth at 10 µM (RPMI-8226): < 10%; inhibition of growth at 10 µM [9]: < 10%
2 | Cc1ccc(-c2nc3ccc(Cl)cc3c(=O)n2/N=C/c2ccccc2)cc1 | 35% | 24% | 88% | 20% | 11% | < 10% | 42% | 34% | 29% | 30% | < 10% | 40% | 27% | < 10% | 25% | 74% | 17% | 20% | < 10% | 16% | inhibition of growth at 10 µM (T47D): 25%; inhibition of growth at 10 µM (TK-10): 26%; inhibition of growth at 10 µM (KM12): 18%; inhibition of growth at 10 µM (A549): 87%; inhibition of growth at 10 µM [5]: 23%; inhibition of growth at 10 µM [6]: 14%; inhibition of growth at 10 µM (NCI-H522): 52%; inhibition of growth at 10 µM (HCT-116): 47%; inhibition of growth at 10 µM (SW-620): 23%; inhibition of growth at 10 µM (PC-3): 30%; inhibition of growth at 10 µM (SK-OV-3): 64%; inhibition of growth at 10 µM (786-0): 30%; inhibition of growth at 10 µM [7]: 18%; inhibition of growth at 10 µM (SN12C): 32%; inhibition of growth at 10 µM (SK-MEL-28): < 10%; inhibition of growth at 10 µM [8]: 22%; inhibition of growth at 10 µM (RPMI-8226): 20%; inhibition of growth at 10 µM [9]: < 10%
